Experimental data from paper PMC4254268 (Cellular signalling, 2014).

Columns and labels:
[1] = Ang-; assay type: in vitro ADME, rat; settings: n=3
In short: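 NRK-52E cells grown to confluence are serum-starved 24 h, then kept 48 h in serum-free or 100 uM glycated albumin (MGA) medium. They are harvested, frozen at −80°C and homogenized in 10 mM HEPES, 125 mM NaCl, 10 μM ZnCl2, pH 7.4, then spun at 100,000g. 125I-Ang-(1-7) (0.5 nM) is incubated with 2 μg supernatant protein for 30 min at 37°C and stopped with ice-cold 1.0% phosphoric acid. Products are separated by isocratic reverse-phase HPLC with flow-through γ detection, identified against 125I standards, and reported as fmol/mg/min (Bradford protein).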

[2] = test system: α-SMA in NRK-52E cells; assay: α-SMA protein expression by Western blot; assay type: cell-based, rat; settings: 100 μM MGA 48 h
In short: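 After 24 h serum starvation, cells received 100 uM MGA ± test agents for 48 h. Triton lysates were run on 10% SDS-PAGE and transferred to PVDF. Blots were probed overnight at 4°C with mouse anti-α-SMA (1:5000), then anti-mouse HRP (1:3000) and chemiluminescence. Membranes were stripped and re-probed for EFα1 (1:3000) as loading control. Densitometry; 3-4 cell passages.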

[3] = test system: α-SMA in NRK-52E cells; assay: α-SMA immunofluorescent staining; assay type: cell-based, rat; settings: 100 μM MGA 72 h, Ang-(1-7) 100 nM + DAL 10 μM
In short: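 NRK-52E cells were grown 2 days on chamber slides in 5% FBS medium, then serum-free for 24 h. They were treated 72 h with 100 μM MGA ± test agents and fixed in 2% paraformaldehyde for 15 min. After 0.2% Triton permeabilisation and 3% BSA block, cells were stained overnight at 4°C with mouse anti-α-SMA (1:200), then Alexa Fluor 568 anti-mouse (1:400); nuclei with DAPI. Representative of 3 passages.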

[4] = test system: TGF-β release from NRK-52E cells; assay: TGF-β release into cell media by ELISA; assay type: cell-based, rat; settings: MGA 48 h
In short: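 Cells were seeded in 12-well plates, kept serum-free for 24 h, then treated with MGA ± test agents; serum-free cells served as controls. Media were collected on ice and TGF-β measured by ELISA (sensitivity 15 pg/ml). Release was expressed as ng/ml.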

[5] = test system: NRK-52E cells; assay: Cellular hypertrophy by 3H-leucine incorporation; assay type: cell-based, rat; settings: 100 μM MGA 48 h
In short: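 Confluent NRK-52E cells were serum-starved for 24 h, then kept 48 h in serum-free medium ± 100 μM MGA and test agents. Cells were pulsed with 0.5 μCi 3H-leucine for the last 24 h at 37°C, washed in PBS and fixed 15 min in ice-cold 10% TCA. After 5% TCA washes, protein was dissolved in 0.05 N NaOH/0.1% SDS at 37°C and counted by scintillation. Triplicate wells; % of control per well; 5 cell passages.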

[6] = test system: ERK1/2 in NRK-52E cells; assay: MGA-induced ERK1/2 phosphorylation by Western blot; assay type: cell-based, rat; settings: MGA 48 hours, immunoblot densitometry, n=3
In short: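 Cells were serum-starved for 24 h, then treated with 100 uM MGA for 48 h. Lysis was in Triton buffer, pH 7.4, with NaVO4, PMSF and leupeptin. 10-50 μg protein was run on 10% SDS-PAGE and transferred to PVDF. Blots were probed overnight at 4°C with anti-phospho-ERK1/2 (1:2000), then stripped and re-probed for total ERK1/2 (1:3000). Detection was HRP chemiluminescence, with densitometry. 3 cell passages.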

[7] = test system: NRK-52E cells; assay: Cell area in immunofluorescent images; assay type: cell-based, rat; settings: MGA 48 hours
In short: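 NRK-52E cells were serum-starved for 24 h, then exposed to MGA for 48 h. Immunofluorescent images were taken. Fields were chosen at random and every cell in each field was measured. Cell area was expressed as % of control cell area.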

[8] = test system: NRK-52E cells; assay: Intracellular angiotensin peptide content by RIA; assay type: cell-based, rat
In short: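 Cells were serum-free for 24 h, then given 100 uM MGA for 48 h; pellets were snap-frozen. Pellets were boiled 15 min in water, sonicated, acidified to 0.2% TFA and spun at 20,000g for 20 min at 4°C. Peptides were extracted on C18 (eluted in 80% methanol/0.2% TFA) and blanks subtracted. Ang I, Ang II and Ang-(1-7) were measured by separate RIAs; the Ang-(1-7) RIA also detects Ang-(2-7). Paired t-test versus control.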

[9] = test system: ERK1/2 in NRK-52E cells; assay: TGF-β-induced ERK1/2 phosphorylation by Western blot; assay type: cell-based, rat; settings: TGF-β 5 ng/ml, 15 min incubation, n=3
In short: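 Rat kidney proximal epithelial NRK-52E cells in DMEM/F12 with 5% FBS are serum-starved 24 h, then exposed to TGF-β (5 ng/ml) for 15 min. Lysis is in Triton buffer (100 mM NaCl, 50 mM NaF, 5 mM EDTA, 1% Triton X-100, 50 mM Tris-HCl pH 7.4, plus NaVO4, PMSF, leupeptin), followed by sonication and a 10,000 g spin. 10-50 μg protein is run on 10% SDS-PAGE and blotted to PVDF. Phospho-ERK1/2 is detected by HRP chemiluminescence, then the membrane is stripped and reprobed for total ERK1/2. Bands are quantified by densitometry.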

For `CC[C@H](C)[C@H](NC(=O)[C@H](Cc1ccc(O)cc1)NC(=O)[C@@H](NC(=O)[C@H](CCCNC(=N)N)NC(=O)[C@@H](N)CC(=O)O)C(C)C)C(=O)N[C@@H](Cc1c[nH]cn1)C(=O)N1CCC[C@H]1C(=O)O` [Ang-(1-7), Angiotensin-(1-7)], the “Metabolism of Ang-(1-7) to Ang-(1-4), MGA cells (abstract)” value ([1]; supernatant of MGA-treated NRK-52E cells) was 175 ± 9 fmol/min/mg protein and the “Metabolism of Ang-(1-7) to Ang-(1-4), control cells (abstract)” value ([1]; supernatant of control NRK-52E cells) was 115 ± 11 fmol/min/mg protein.
For “D-Ala^7-Ang-(1-7) [DAL, reference compound]”, the “Effect of DAL on the inhibition of MGA-induced α-SMA expression by Ang-(1-7)” value ([2]; Ang-(1-7) 100 nM + DAL 10 μM) was “blocked” and the “Effect of DAL on the inhibition of MGA-induced MT by Ang-(1-7) (α-SMA staining)” value [3] was “appeared to be reversed”.
For “MGA: AGE product: BSA incubated with 500 μM methylglyoxal for 24 hours”, the “TGF-β release, MGA alone” value ([4]; ELISA of media, control 0.4 ± 0.1, n=6) was 1.16 ± 0.1 ng/mL, the “Fold increase of TGF-β release, MGA alone” value ([4]; vs control) was “approximately 3 fold” and the “Fold induction of α-SMA protein expression, MGA alone” value ([2]; vs control cells) was 3 fold. The “Fold increase of 3H-leucine incorporation, MGA alone” value [5] was “approximately 2 fold”, the “Fold increase in density of phosphorylated ERK 1, MGA alone” value [6] was 2.5 fold and the “Fold increase in density of phosphorylated ERK 2, MGA alone” value [6] was 4 fold. For the same compound, the “Fold increase of cell area, MGA alone” value [7] was “approximately 4 fold”, the “Cell area, MGA alone” value ([7]; mean ± SEM n=3) was 467 ± 70 % of control and the “Intracellular Ang-(1-7) peptide content” value ([8]; 100 uM MGA 48 h, RIA, mean ± SEM, n=3, control cells 396 ± 59) was 219 ± 54 fmol/mg protein. For the same compound, the “Intracellular Ang I peptide levels vs control” value ([8]; 100 uM MGA 48 h, RIA, n=3) was “not different”, the “Intracellular Ang II peptide levels vs control” value ([8]; 100 uM MGA 48 h, RIA, n=3) was “not different” and the “Reduction of intracellular levels of Ang-(1-7)” value ([8]; MGA exposure 48 hours) was “approximately 50%”.
In the case of TGF-β, the “ERK1/2 phosphorylation, TGF-β alone” value [9] is reported as “stimulated”.
